# Measured values reported in PubChem BioAssay.
# Active and inactive are the calls of the source.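 Rule for the calls, unless noted: active = viability at or under a set limit in both replicates, limit being median viability minus 3 SD (cut at about 48% in these data, passing the limit was not always enough); inconclusive = at or under the limit in just one replicate; inactive = at or above the limit in both replicates.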
# Legend:
# [1] = reducers of endogenous Her2 protein level, primary screen, SKBR3 breast tumor cells, AlphaScreen, ATP viability (AID 461;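 active = Her2 level under about 52% in both replicate screens, with viability over 70% of control, limit read from the data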;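 for Her2 level: lower value means less Her2 protein in the cells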;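 for viability: percent of carrier control wells set as 100% viability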); conditions: 18-24 h, measured here: SKBR3 viability, ATP luminescence, at 10 µM
# [2] = target: Receptor tyrosine-protein kinase erbB-2 (Homo sapiens) (UniProt P04626); assay: as above; conditions: 18-24 h, at 10 µM, stronger effect = lower value
# [3] = SK-BR-3 cell growth inhibitors, pilot screen, 24 h, human (AID 572;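 active = viability at or below 10% of carrier control in both of two separate runs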;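 note: compound exposure lasted between 18 and 24 h rather than exactly 24 h; 100% = carrier-treated control wells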); conditions: SK-BR-3 viability, CellTiter-Glo luminescence, at 10 µM, stronger effect = lower value
# [4] = HUVEC growth inhibition – cell-based, human, primary screen (AID 575;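 active = viability at or below 30% in both replicate assays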;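 note: 100% = median of untreated cell wells with 0.1% DMSO on each plate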); conditions: HUVEC proliferation, CellTiter-Glo luminescence, 72 h; at 10 µM; stronger effect = lower value
# In short: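 system = HUVEC primary cells | amount = 1250 cells/well | buffer or medium = supplemented EBM, 2% fetal bovine serum | dosing = single-point 10 µM, DMSO 0.1% final | times = 72 h compound incubation | detection = CTG luminescence | read-out = % viability relative to median vehicle-well signal on each plate | control set = vehicle and MePR control wells | format = collagen-coated 384-well format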
# [5] = growth inhibitors of H69AR lung tumor, primary screen, human, duplicate replicates (AID 580); conditions: H69AR lung tumor cells viability, ATP luminescence, 72 h; at 10 µM; stronger effect = lower value;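 note: 100% = mean luminescence of untreated wells and 0% = no signal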
# [6] = reversal of MRP1-mediated doxorubicin resistance, pilot screen, H69AR cells, doxorubicin co-treatment (AID 601;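 active = viability loss from added drug above about 55%, and viability with drug at most 40%, in both replicates, limit read from the data, passing the limit was not always enough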); conditions: CellTiter-Glo, 72 h, at 10 µM; for differential viability (reversal): stronger effect = higher value
# [7] = H69AR cells + 2 uM doxorubicin, measured here: viability with 2 uM doxorubicin, stronger effect = lower value
# [8] = H69AR cells, compound alone cytotoxicity
# Receptor tyrosine-protein kinase erbB-2 (Homo sapiens), sequence (P04626 whole entry, looked up): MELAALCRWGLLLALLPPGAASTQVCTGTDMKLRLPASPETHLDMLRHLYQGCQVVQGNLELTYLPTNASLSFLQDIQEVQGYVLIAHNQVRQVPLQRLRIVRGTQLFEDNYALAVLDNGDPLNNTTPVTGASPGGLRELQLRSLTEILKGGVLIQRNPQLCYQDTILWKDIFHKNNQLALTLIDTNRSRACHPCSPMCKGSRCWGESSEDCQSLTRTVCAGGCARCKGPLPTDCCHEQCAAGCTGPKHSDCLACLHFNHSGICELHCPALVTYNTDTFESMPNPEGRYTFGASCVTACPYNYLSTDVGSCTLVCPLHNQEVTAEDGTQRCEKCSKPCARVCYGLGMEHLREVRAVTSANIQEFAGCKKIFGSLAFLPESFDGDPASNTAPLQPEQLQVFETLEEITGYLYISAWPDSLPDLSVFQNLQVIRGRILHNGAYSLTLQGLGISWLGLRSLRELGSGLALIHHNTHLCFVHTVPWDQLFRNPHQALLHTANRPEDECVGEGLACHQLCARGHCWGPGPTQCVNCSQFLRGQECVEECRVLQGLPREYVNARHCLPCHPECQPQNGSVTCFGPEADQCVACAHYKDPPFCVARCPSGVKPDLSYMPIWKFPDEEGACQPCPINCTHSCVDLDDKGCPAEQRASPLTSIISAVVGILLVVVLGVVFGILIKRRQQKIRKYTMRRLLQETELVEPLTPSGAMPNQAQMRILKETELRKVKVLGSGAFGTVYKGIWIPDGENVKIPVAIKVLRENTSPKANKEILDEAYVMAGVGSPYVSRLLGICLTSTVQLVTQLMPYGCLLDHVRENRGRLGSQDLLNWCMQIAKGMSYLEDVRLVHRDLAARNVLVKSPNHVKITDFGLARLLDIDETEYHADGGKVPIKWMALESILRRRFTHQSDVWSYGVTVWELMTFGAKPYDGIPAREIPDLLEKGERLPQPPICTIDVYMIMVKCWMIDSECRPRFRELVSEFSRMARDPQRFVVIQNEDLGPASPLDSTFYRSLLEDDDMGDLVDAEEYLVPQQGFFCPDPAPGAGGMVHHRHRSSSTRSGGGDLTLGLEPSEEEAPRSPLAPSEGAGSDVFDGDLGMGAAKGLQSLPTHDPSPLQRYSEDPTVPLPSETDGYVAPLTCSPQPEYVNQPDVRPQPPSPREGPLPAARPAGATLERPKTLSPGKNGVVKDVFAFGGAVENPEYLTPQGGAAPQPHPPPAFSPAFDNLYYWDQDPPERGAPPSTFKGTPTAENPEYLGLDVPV
SMILES,viability [1] [%],Her2 level [2],viability [3],viability [4],viability [5],differential viability (reversal) ([6]; H69AR cells + 2 uM doxorubicin),"viability [6, 7] [%]","viability [6, 8] [%]"
C[C@]12CC[C@@H]3c4ccc(O[C@@H]5O[C@H](C(=O)O)[C@@H](O)[C@H](O)[C@H]5O)cc4CC[C@H]3[C@@H]1C[C@@H](O)[C@@H]2O,102,92.5% (inactive),102% (inactive),89.5% (inactive),102% (inactive),17.1% (inactive),84.8,102
Nc1ccc2cn[nH]c2c1,100,128% (inactive),100% (inactive),82.2% (inactive),93.1% (inactive),-18.1% (inactive),111,93.1
CCCCOc1ccc(OCCCN2CCOCC2)cc1,96.5,108% (inactive),96.5% (inactive),91.7% (inactive),103% (inactive),7.79% (inactive),95.2,103
COC(=O)[C@@H](N)Cc1ccc(O)cc1,106,108% (inactive),106% (inactive),82.9% (inactive),109% (inactive),15.7% (inactive),93.8,109
CC[N+](C)(C)Cc1ccccc1Br,102,92% (inactive),102% (inactive),107% (inactive),98.8% (inactive),-4.18% (inactive),103,98.8
N=c1c[n+](N2CCOCC2)[n-]o1,114,100% (inactive),114% (inactive),97.7% (inactive),96.5% (inactive),-4.17% (inactive),101,96.5
CN(C)CCCN1c2ccccc2CCc2ccccc21,105,104% (inactive),105% (inactive),81% (inactive),77.7% (inactive),4.16% (inactive),73.5,77.7
CN(CCO)CC(O)Cn1cnc2c1c(=O)n(C)c(=O)n2C (stereo not given) (tested in a mixture with another compound),87,88.5% (inactive),87% (inactive),94.1% (inactive),83.6% (inactive),-2.31% (inactive),85.9,83.6
O=C(NCC1CCCCN1)c1cc(OCC(F)(F)F)ccc1OCC(F)(F)F (stereo not given),86,101% (inactive),86% (inactive),91.8% (inactive),97.9% (inactive),-4.55% (inactive),102,97.9
CC1CCc2cc(F)cc3c(=O)c(C(=O)O)cn1c23 (stereo not given),104,100% (inactive),104% (inactive),98.5% (inactive),104% (inactive),4.35% (inactive),99.2,104
c1ccc2c(CC3=NCCN3)cccc2c1,101,99.5% (inactive),101% (inactive),91.7% (inactive),93.8% (inactive),14.9% (inactive),78.9,93.8
C[C@H]1C[C@H]2[C@@H]3CCC4=CC(=O)C=C[C@]4(C)[C@@]3(Cl)[C@@H](O)C[C@]2(C)[C@@]1(O)C(=O)CO,110,112% (inactive),110% (inactive),91.4% (inactive),97.5% (inactive),-5.3% (inactive),103,97.5
c1ccc2[nH]c(-c3cscn3)nc2c1,106,104% (inactive),106% (inactive),91.1% (inactive),97.9% (inactive),-4.19% (inactive),102,97.9
CC[N+](C)(CC)CCOC(=O)C(O)(c1ccccc1)C1CCCCC1 (stereo not given),91.5,97.5% (inactive),91.5% (inactive),98.9% (inactive),110% (inactive),12.8% (inactive),97,110
CCCC(=O)Nc1ncnc2c1ncn2[C@@H]1O[C@@H]2COP(=O)(O)O[C@H]2[C@H]1OC(=O)CCC,102,104% (inactive),102% (inactive),109% (inactive),104% (inactive),13.3% (inactive),90.8,104
CCCC(=O)O[C@]1(C(=O)CCl)[C@@H](C)C[C@H]2[C@@H]3CCC4=CC(=O)C=C[C@]4(C)[C@@]3(F)C(=O)C[C@@]21C,88.5,122% (inactive),88.5% (inactive),81.2% (inactive),87.8% (inactive),6.43% (inactive),81.4,87.8
CC(C)C[C@H](NC(=O)[C@@H]1O[C@H]1C(=O)O)C(=O)NCCCCN=C(N)N,100,104% (inactive),100% (inactive),86% (inactive),100% (inactive),-2.29% (inactive),103,100
CCC(NC(C)C)C(O)c1ccc(O)c(O)c1 (stereo not given),87.5,88% (inactive),87.5% (inactive),105% (inactive),85% (inactive),-6.46% (inactive),91.5,85
CCN(CC)CCNC(=O)c1ccc(N)cc1,97.5,136% (inactive),97.5% (inactive),99.2% (inactive),88.1% (inactive),-10.7% (inactive),98.8,88.1
Cc1cn([C@H]2C=C[C@@H](CO)O2)c(=O)[nH]c1=O,94,94.5% (inactive),94% (inactive),104% (inactive),109% (inactive),22.8% (inactive),86.2,109

SMILES,viability [1] [%],Her2 level [2],viability [3],viability [4],viability [5],differential viability (reversal) ([6]; H69AR cells + 2 uM doxorubicin),"viability [6, 7] [%]","viability [6, 8] [%]"
CN(C)CCOc1ccccc1Cc1ccccc1,88.5,95.5% (inactive),88.5% (inactive),107% (inactive),100% (inactive),11% (inactive),89.5,100
O=c1n(CCCN2CCN(c3cccc(Cl)c3)CC2)nc2ccccn12,81,93% (inactive),81% (inactive),99.2% (inactive),87.3% (inactive),-7.03% (inactive),94.3,87.3
CN1CCC(=C2c3ccccc3CC(=O)c3sccc32)CC1,96,87% (inactive),96% (inactive),76.4% (inactive),91.4% (inactive),11.8% (inactive),79.6,91.4
CCCCCCCC(=O)OCC(=O)[C@@]1(O)CC[C@H]2[C@@H]3CCC4=CC(=O)CC[C@]4(C)[C@H]3[C@@H](O)C[C@@]21C,120,102% (inactive),120% (inactive),97.6% (inactive),102% (inactive),-5.05% (inactive),107,102
C[C@@H]1C[C@H]2[C@@H]3CCC4=CC(=O)C=C[C@]4(C)[C@@]3(F)[C@@H](O)C[C@]2(C)[C@@]1(O)C(=O)COP(=O)(O)O,99,125% (inactive),99% (inactive),102% (inactive),97.9% (inactive),-24.3% (inactive),122,97.9
Cc1cccc(CN2CCN(C(c3ccccc3)c3ccc(Cl)cc3)CC2)c1 (stereo not given),83,93.5% (inactive),83% (inactive),96.4% (inactive),96.8% (inactive),1.06% (inactive),95.8,96.8
CCCCC(=O)O[C@]1(C(=O)CO)CC[C@H]2[C@@H]3CCC4=CC(=O)CC[C@]4(C)[C@H]3[C@@H](O)C[C@@]21C,111,108% (inactive),111% (inactive),101% (inactive),96.3% (inactive),3.07% (inactive),93.3,96.3
COc1ccc([C@@H]2Sc3ccccc3N(CCN(C)C)C(=O)[C@@H]2OC(C)=O)cc1,76,106% (inactive),76% (inactive),100% (inactive),92.1% (inactive),-11.2% (inactive),103,92.1
C[N+]12CCC(CC1)C(OC(=O)C(O)(c1ccccc1)c1ccccc1)C2 (stereo not given),97.5,96.5% (inactive),97.5% (inactive),100% (inactive),90.7% (inactive),11.9% (inactive),78.7,90.7
O=C(O)CCCCCCC1C(=O)NC(=O)N1CCC(O)C1CCCCC1 (stereo not given),108,108% (inactive),108% (inactive),79.8% (inactive),99.3% (inactive),-4.75% (inactive),104,99.3
CCC(NC(C)C)C(O)c1ccc(O)c2[nH]c(=O)ccc12 (stereo not given),108,94.5% (inactive),108% (inactive),107% (inactive),94.4% (inactive),11.7% (inactive),82.7,94.4
CC(C[N+](C)(C)C)OC(N)=O (stereo not given),101,114% (inactive),101% (inactive),97.5% (inactive),99.4% (inactive),1.13% (inactive),98.3,99.4
Nc1nc(F)nc2c1ncn2[C@@H]1O[C@H](CO)[C@@H](O)[C@@H]1O,97,104% (inactive),97% (inactive),65.7% (inactive),103% (inactive),-2.94% (inactive),106,103
CC(=O)N[C@@H](CS)C(=O)O,105,105% (inactive),105% (inactive),90.8% (inactive),101% (inactive),12.8% (inactive),88.6,101
CN1CCCN=C1COC(=O)C(O)(c1ccccc1)C1CCCCC1 (stereo not given),95,79.5% (inactive),95% (inactive),95% (inactive),91.6% (inactive),3.15% (inactive),88.4,91.6
COc1ccccc1OCC(O)COC(N)=O (stereo not given),93.5,96% (inactive),93.5% (inactive),90.5% (inactive),99.9% (inactive),7.94% (inactive),92,99.9
C[C@]12CCC(=O)C=C1CC[C@@H]1[C@@H]2CC[C@@]2(C)[C@H]1CC[C@]2(O)C(=O)CO,99,142% (inactive),99% (inactive),97.7% (inactive),92.8% (inactive),-6.52% (inactive),99.4,92.8
CN(C(=O)C(Cl)Cl)c1ccc(OC(=O)c2ccco2)cc1,130,88% (inactive),130% (inactive),86.3% (inactive),96.6% (inactive),5.13% (inactive),91.5,96.6
CC(=O)Oc1cc(C(C)C)c(OCCN(C)C)cc1C,96.5,118% (inactive),96.5% (inactive),105% (inactive),99% (inactive),1.28% (inactive),97.8,99
Nc1ccc2[nH]ncc2c1,80.5,106% (inactive),80.5% (inactive),84.1% (inactive),100% (inactive),-6.96% (inactive),107,100
